Calls of active or inactive are those of the source. No cut-off for these calls is given here.

For series [1], the system named is Echinococcus granulosus. Description: Antimicrobial activity against Echinococcus granulosus protoscoleces assessed as reduction in protoscoleces viability at 10 uM by trypan blue exclusion assay. In kind it is functional. A digest of the protocol:
(§1)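 E. granulosus protoscoleces were isolated and kept in vitro per earlier work. Compounds from 10 mM DMSO stocks were added at 4, 10 and 40 μM, with nitazoxanide as positive control and DMSO as solvent control. Viability was scored microscopically by trypan blue exclusion over days of culture. The experiment was repeated three times.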

In series [2] the test system is Echinococcus granulosus. Put plainly: Antimicrobial activity against Echinococcus granulosus protoscoleces assessed as reduction in protoscoleces viability at 40 uM by trypan blue exclusion assay. It is filed as functional. A digest of the protocol:
as §1

For series [3], the system named is Echinococcus multilocularis. Put plainly: Antimicrobial activity against Echinococcus multilocularis metacestode assessed as increase in alkaline phosphatase activity at 40 uM within 4 days. It is filed as functional, organism-based. A digest of the protocol: (§2)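 In vitro-cultured E. multilocularis metacestode vesicles were treated for 12 days with compounds at 40 μM (10 mM DMSO stocks). Albendazole was the positive control and matching DMSO the negative control. Culture supernatant was sampled daily and stored at −20°C, and parasite alkaline phosphatase (EmAP) activity was assayed at the time points shown.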

Series [4] relates to Echinococcus multilocularis. Put plainly: Antimicrobial activity against Echinococcus multilocularis metacestode assessed as increase in alkaline phosphatase activity at 40 uM.
Series [5] relates to Echinococcus multilocularis. Description: Antimicrobial activity against Echinococcus multilocularis -infected in BALB/c mouse assessed as parasite weight at 200 mg/kg body weight intragastrically administered 8 weeks post-infecion (reference value: 5.71+/-1.79 g). It is filed as functional. The settings on record: route intragastric.
The test system of series [6] is Echinococcus granulosus. Description: Antimicrobial activity against Echinococcus granulosus protoscoleces assessed as reduction in protoscoleces viability at 40 uM after 6 days by trypan blue exclusion assay. In kind it is functional. A digest of the protocol: as §1
The subject of series [7] is Echinococcus granulosus. Put plainly: Antimicrobial activity against Echinococcus granulosus protoscoleces assessed as reduction in protoscoleces viability at 40 uM upto 2 days by trypan blue exclusion assay. In kind it is functional. A digest of the protocol:
as §1

The subject of series [8] is Echinococcus multilocularis. Put plainly: Antimicrobial activity against Echinococcus multilocularis metacestode assessed as increase in alkaline phosphatase activity at 40 uM after 8 days. In kind it is functional, organism-based. A digest of the protocol: as §2
For series [9], the system named is Echinococcus granulosus. Put plainly: Antimicrobial activity against Echinococcus granulosus metacestode assessed as loss of multicellular structure of germinal layer by transmission electron microscopy. In kind it is functional.
For another series, the species on record is Mus musculus. Description: Toxicity against Echinococcus multilocularis -infected in BALB/c mouse assessed as adverse effect. It is filed as organism-based. The conditions noted are these: in vivo.
In series [10] the test system is Echinococcus multilocularis. Put plainly: Antimicrobial activity against Echinococcus multilocularis metacestode assessed as loss of multicellular structure of germinal layer by transmission electron microscopy. In kind it is functional, organism-based.

With `CC(=O)Oc1ccccc1C(=O)Nc1ncc([N+](=O)[O-])s1`, the outcome with Echinococcus granulosus [1] was Active.

Regarding `CO[C@H]1O[C@@H]2O[C@@]3(C)CC[C@H]4[C@H](C)CC[C@@H]([C@H]1C)[C@@]24OO3`, the result (in the series with Echinococcus granulosus [2]; in series [3]; in series [4]) was inactive.

In the case of `C[C@@H]1CC[C@H]2[C@@H](C)C(=O)O[C@@H]3O[C@@]4(C)CC[C@@H]1[C@]32OO4`, the outcome (in the series with Echinococcus granulosus [2]; in series [3]; in series [4]) was inactive.

Turning to `CCCSc1ccc2[nH]c(NC(=O)OC)nc2c1` [ALBENDAZOLE], in [5], the Activity stood at 2.96 g.

In the case of `C[C@H]1[C@@H](O)O[C@@H]2O[C@@]3(C)CC[C@H]4[C@H](C)CC[C@@H]1[C@@]24OO3` [ARTENIMOL], the Activity is recorded as 90% in the series on Echinococcus granulosus [6], 4.11 g in series [5] and “Non-toxic” in the series listed under Mus musculus. Further, the outcome (in the series on Echinococcus granulosus [7]; in the series on Echinococcus granulosus [1]; in series [4]) was inactive. Further, the result (with Echinococcus granulosus [2]; in series [8]; in the series with Echinococcus granulosus [9]; in [10]) was Active.

Take `C[C@H]1[C@H](OC(=O)CCC(=O)O)O[C@@H]2O[C@@]3(C)CC[C@H]4[C@H](C)CC[C@@H]1[C@@]24OO3` [ARTESUNATE]: the outcome (in the series with Echinococcus granulosus [1]; in series [4]) was inactive. Moreover, the values for the Activity (in series [5]; in the series listed under Mus musculus) were 4.6 g and “Non-toxic”, respectively. In addition, the outcome (with Echinococcus granulosus [2]; in series [3]; with Echinococcus granulosus [9]; in series [10]) was Active.

These data come from ChEMBL document CHEMBL1629552, “In vitro and in vivo treatments of echinococcus protoscoleces and metacestodes with artemisinin and artemisinin derivatives” (Antimicrob Agents Chemother, 2008).
